In ChEMBL document CHEMBL1240400, “Comparative in vitro activities of nemonoxacin (TG-873870), a novel nonfluorinated quinolone, and other quinolones against clinical isolates” (2010):
≈ marks a conversion by molar mass, not a printed value.

Key:
Assay type in all cases: functional
Enterococcus faecium [1] = assay: Antibacterial activity against vancomycin resistant Enterococcus faecium by broth dilution method
Procedure, shortened: (§1)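 Clinical isolates tested by CLSI broth microdilution in panels holding serial twofold drug dilutions in cation-adjusted Mueller-Hinton broth. Final inoculum 5 × 10^5 CFU/ml was made from a 0.5 McFarland suspension. Plates were incubated overnight at 35°C in ambient air, and the MIC was read as the lowest concentration inhibiting growth. Quality control strains were included in each run.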

Enterococcus faecalis [2] = assay: Antibacterial activity against Enterococcus faecalis by broth dilution method
Pseudomonas aeruginosa = assay: Antibacterial activity against Pseudomonas aeruginosa by broth dilution method
Neisseria gonorrhoeae [3] = assay: Antibacterial activity against levofloxacin resistant Neisseria gonorrhoeae isolates by broth dilution method
Procedure, shortened: (§2)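 Neisseria gonorrhoeae clinical isolates tested by CLSI broth microdilution in Mueller-Hinton broth with 3% lysed horse blood, inoculated from a 0.5 McFarland suspension. Plates were incubated overnight at 35°C in 5% CO2, and the MIC was read as the lowest inhibitory concentration. Quality control strains were included in each run.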

Proteus mirabilis = assay: Antibacterial activity against Proteus mirabilis by broth dilution method
Acinetobacter baumannii = assay: Antibacterial activity against Acinetobacter baumannii by broth dilution method
Procedure, shortened: (§3)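 Broth microdilution per CLSI in panels spanning a dilution range of each agent. Cation-adjusted Mueller-Hinton broth, final inoculum 5 × 10^5 CFU/ml from a 0.5 McFarland suspension. Incubated overnight at 35°C in ambient air, with quality control strains in each run. MIC reported; values at or below the lowest concentration tested are given as that concentration.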

Citrobacter freundii = assay: Antibacterial activity against Citrobacter freundii by broth dilution method; procedure, shortened: as §3
Enterococcus faecalis [4] = assay: Antibacterial activity against vancomycin resistant Enterococcus faecalis by broth dilution method
Neisseria gonorrhoeae [5] = assay: Antibacterial activity against ciprofloxacin resistant Neisseria gonorrhoeae isolates by broth dilution method; procedure, shortened: as §2
Escherichia coli [6] = assay: Antibacterial activity against ciprofloxacin susceptible Escherichia coli by broth dilution method; procedure, shortened: as §3
[7] = system: Staphylococcus epidermidis; assay: Antibacterial activity against methicillin resistant coagulase negative Staphylococcus epidermidis by broth dilution method
Staphylococcus aureus [8] = assay: Antibacterial activity against ciprofloxacin and methicillin resistant Staphylococcus aureus by broth dilution method; procedure, shortened: as §1
Klebsiella pneumoniae = assay: Antibacterial activity against Klebsiella pneumoniae by broth dilution method; procedure, shortened: as §3
Streptococcus viridans = assay: Antibacterial activity against Streptococcus viridans by broth dilution method
Procedure, shortened: (§4)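 Streptococci were tested by CLSI broth microdilution in Mueller-Hinton broth with 3% lysed horse blood, seeded from a 0.5 McFarland suspension. Incubated overnight at 35°C in ambient air, with quality control strains in each run. MIC taken over a per-agent dilution range.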

Haemophilus influenzae = assay: Antibacterial activity against Haemophilus influenzae by broth dilution method
Procedure, shortened: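 Broth microdilution per CLSI using Haemophilus Test Medium broth, seeded from a 0.5 McFarland suspension. Incubated overnight at 35°C in ambient air, with quality control strains in each run. MIC read against a tested dilution range; values at the low limit are given as the lowest concentration.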

Escherichia coli [9] = assay: Antibacterial activity against ciprofloxacin resistant Escherichia coli by broth dilution method; procedure, shortened: as §1
Streptococcus pneumoniae [10] = assay: Antibacterial activity against Levofloxacin resistant Streptococcus pneumoniae by broth dilution method
Procedure, shortened: (§5)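 Streptococcus pneumoniae clinical isolates tested by CLSI broth microdilution. A 0.5 McFarland suspension was diluted into Mueller-Hinton broth with 3% lysed horse blood, then tested against serial drug dilutions. Plates were incubated overnight at 35°C in ambient air, and the MIC was read as the lowest inhibitory concentration. Quality control strains were included in each run.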

Enterococcus faecium [11] = assay: Antibacterial activity against Enterococcus faecium by broth dilution method; procedure, shortened: as §1
Neisseria gonorrhoeae [12] = assay: Antibacterial activity against moxifloxacin resistant Neisseria gonorrhoeae isolates by broth dilution method; procedure, shortened: as §2
Staphylococcus aureus [13] = assay: Antibacterial activity against methicillin susceptible Staphylococcus aureus by broth dilution method
Staphylococcus = assay: Antibacterial activity against methicillin resistant coagulase negative Staphylococcus by broth dilution method
Streptococcus pyogenes = assay: Antibacterial activity against Streptococcus pyogenes by broth dilution method; procedure, shortened: as §4
Staphylococcus aureus [14] = assay: Antibacterial activity against ciprofloxacin susceptible and methicillin resistant Staphylococcus aureus by broth dilution method; procedure, shortened: as §1
Streptococcus agalactiae = assay: Antibacterial activity against Streptococcus agalactiae by broth dilution method; procedure, shortened: as §4
Enterobacter cloacae = assay: Antibacterial activity against Enterobacter cloacae by broth dilution method
Streptococcus pneumoniae [15] = assay: Antibacterial activity against Levofloxacin susceptible Streptococcus pneumoniae by broth dilution method; procedure, shortened: as §5

Work on `COc1c(N2C[C@@H]3CCCN[C@@H]3C2)c(F)cc2c(=O)c(C(=O)O)cn(C3CC3)c12` [MOXIFLOXACIN] yielded an MIC (Enterococcus faecium [1]) of 1 µg/mL (≈ 2.49 µM), an MIC50 (Enterococcus faecalis [2]) of 0.5 µg/mL (≈ 1.25 µM) and an MIC90 (Enterococcus faecalis [2]) of over 8 µg/mL. The MIC50 (Pseudomonas aeruginosa) was over 8 µg/mL, the MIC90 (Pseudomonas aeruginosa) was over 8 µg/mL and the MIC (Neisseria gonorrhoeae [3]) was 1 µg/mL (≈ 2.49 µM). It also gave an MIC50 (Proteus mirabilis) of 8 µg/mL (≈ 19.9 µM), an MIC90 (Proteus mirabilis) of over 8 µg/mL and an MIC50 (Acinetobacter baumannii) of 1 µg/mL (≈ 2.49 µM). The MIC90 (Acinetobacter baumannii) was over 8 µg/mL, the MIC50 (Citrobacter freundii) was 0.5 µg/mL (≈ 1.25 µM) and the MIC90 (Citrobacter freundii) was 8 µg/mL (≈ 19.9 µM). For the same molecule, the MIC50 (Enterococcus faecalis [4]) was 0.5 µg/mL (≈ 1.25 µM), the MIC (Neisseria gonorrhoeae [5]) was 2 µg/mL (≈ 4.98 µM) and the MIC50 (Escherichia coli [6]) was 0.5 µg/mL (≈ 1.25 µM). The MIC90 (Escherichia coli [6]) was 1 µg/mL (≈ 2.49 µM), the MIC50 [7] was 0.12 µg/mL (≈ 0.299 µM) and the MIC90 [7] was 2 µg/mL (≈ 4.98 µM). The MIC50 (Staphylococcus aureus [8]) was 4 µg/mL (≈ 9.96 µM), the MIC90 (Staphylococcus aureus [8]) was 4 µg/mL (≈ 9.96 µM) and the MIC50 (Klebsiella pneumoniae) was 4 µg/mL (≈ 9.96 µM). For the same molecule, the MIC90 (Klebsiella pneumoniae) was over 8 µg/mL, the MIC50 (Streptococcus viridans) was 0.12 µg/mL (≈ 0.299 µM) and the MIC90 (Streptococcus viridans) was 0.25 µg/mL (≈ 0.623 µM). It also gave an MIC50 (Haemophilus influenzae) of 0.25 µg/mL (≈ 0.623 µM), an MIC90 (Haemophilus influenzae) of over 8 µg/mL and an MIC50 (Escherichia coli [9]) of over 8 µg/mL. The MIC90 (Escherichia coli [9]) was over 8 µg/mL, the MIC (Streptococcus pneumoniae [10]) was 2 µg/mL (≈ 4.98 µM) and the MIC50 (Streptococcus pneumoniae [10]) was 2 µg/mL (≈ 4.98 µM). The MIC90 (Streptococcus pneumoniae [10]) was 8 µg/mL (≈ 19.9 µM), the MIC50 (Enterococcus faecium [11]) was over 8 µg/mL and the MIC90 (Enterococcus faecium [11]) was over 8 µg/mL. For the same molecule, the MIC (Neisseria gonorrhoeae [12]) was 0.5 µg/mL (≈ 1.25 µM).

`C[C@H]1COc2c(N3CCN(C)CC3)c(F)cc3c(=O)c(C(=O)O)cn1c23.C[C@H]1COc2c(N3CCN(C)CC3)c(F)cc3c(=O)c(C(=O)O)cn1c23.O` [LEVOFLOXACIN] was tested, and the MIC (Enterococcus faecium [1]) was 2 µg/mL, the MIC50 (Enterococcus faecalis [2]) was 2 µg/mL and the MIC90 (Enterococcus faecalis [2]) was over 16 µg/mL. For the same molecule, the MIC50 (Staphylococcus aureus [13]) was 0.25 µg/mL, the MIC90 (Staphylococcus aureus [13]) was 1 µg/mL and the MIC50 (Pseudomonas aeruginosa) was 8 µg/mL. The MIC90 (Pseudomonas aeruginosa) was over 16 µg/mL, the MIC (Neisseria gonorrhoeae [3]) was 1 µg/mL and the MIC50 (Proteus mirabilis) was 2 µg/mL. For the same molecule, the MIC90 (Proteus mirabilis) was over 16 µg/mL, the MIC50 (Staphylococcus) was 0.5 µg/mL and the MIC90 (Staphylococcus) was 8 µg/mL. It also gave an MIC50 (Acinetobacter baumannii) of 2 µg/mL, an MIC90 (Acinetobacter baumannii) of 16 µg/mL and an MIC50 (Streptococcus pyogenes) of 1 µg/mL. For the same molecule, the MIC90 (Streptococcus pyogenes) was 2 µg/mL, the MIC50 (Citrobacter freundii) was 0.12 µg/mL and the MIC90 (Citrobacter freundii) was 2 µg/mL. For the same molecule, the MIC50 (Enterococcus faecalis [4]) was 2 µg/mL, the MIC (Neisseria gonorrhoeae [5]) was 2 µg/mL and the MIC50 (Escherichia coli [6]) was 0.5 µg/mL. The MIC90 (Escherichia coli [6]) was 1 µg/mL, the MIC50 [7] was 0.5 µg/mL and the MIC90 [7] was 8 µg/mL. The MIC50 (Staphylococcus aureus [8]) was 16 µg/mL, the MIC90 (Staphylococcus aureus [8]) was 16 µg/mL and the MIC50 (Staphylococcus aureus [14]) was 0.25 µg/mL. The MIC90 (Staphylococcus aureus [14]) was 0.25 µg/mL, the MIC50 (Klebsiella pneumoniae) was 2 µg/mL and the MIC90 (Klebsiella pneumoniae) was over 16 µg/mL. For the same molecule, the MIC50 (Streptococcus agalactiae) was 1 µg/mL, the MIC90 (Streptococcus agalactiae) was 2 µg/mL and the MIC50 (Streptococcus viridans) was 1 µg/mL. It also gave an MIC90 (Streptococcus viridans) of 2 µg/mL, an MIC50 (Haemophilus influenzae) of 0.25 µg/mL and an MIC90 (Haemophilus influenzae) of 8 µg/mL. For the same molecule, the MIC50 (Escherichia coli [9]) was over 16 µg/mL, the MIC90 (Escherichia coli [9]) was over 16 µg/mL and the MIC50 (Enterobacter cloacae) was 2 µg/mL. It also gave an MIC90 (Enterobacter cloacae) of 16 µg/mL, an MIC50 (Streptococcus pneumoniae [10]) of 16 µg/mL and an MIC90 (Streptococcus pneumoniae [10]) of over 16 µg/mL. For the same molecule, the MIC50 (Streptococcus pneumoniae [15]) was 1 µg/mL, the MIC90 (Streptococcus pneumoniae [15]) was 2 µg/mL and the MIC50 (Enterococcus faecium [11]) was over 16 µg/mL. For the same molecule, the MIC90 (Enterococcus faecium [11]) was over 16 µg/mL and the MIC (Neisseria gonorrhoeae [12]) was 0.5 µg/mL.

For `COc1c(N2C[C@@H](C)C[C@H](N)C2)ccc2c(=O)c(C(=O)O)cn(C3CC3)c12.O=C(O)CC(O)C(=O)O` [NEMONOXACIN MALIC ACID], the MIC50 (Enterococcus faecium [1]) was 4 µg/mL, the MIC90 (Enterococcus faecium [1]) was 8 µg/mL and the MIC50 (Enterococcus faecalis [2]) was 0.25 µg/mL. For the same molecule, the MIC90 (Enterococcus faecalis [2]) was 4 µg/mL, the MIC50 (Staphylococcus aureus [13]) was 0.03 µg/mL and the MIC90 (Staphylococcus aureus [13]) was 0.12 µg/mL. For the same molecule, the MIC50 (Pseudomonas aeruginosa) was 16 µg/mL, the MIC90 (Pseudomonas aeruginosa) was over 16 µg/mL and the MIC (Neisseria gonorrhoeae [3]) was 0.25 µg/mL. It also gave an MIC50 (Proteus mirabilis) of 8 µg/mL, an MIC90 (Proteus mirabilis) of over 16 µg/mL and an MIC50 (Staphylococcus) of 0.12 µg/mL. It also gave an MIC90 (Staphylococcus) of 0.5 µg/mL, an MIC50 (Acinetobacter baumannii) of 4 µg/mL and an MIC90 (Acinetobacter baumannii) of over 16 µg/mL. It also gave an MIC50 (Streptococcus pyogenes) of 0.12 µg/mL, an MIC90 (Streptococcus pyogenes) of 0.12 µg/mL and an MIC50 (Citrobacter freundii) of 0.5 µg/mL. For the same molecule, the MIC90 (Citrobacter freundii) was 4 µg/mL, the MIC50 (Enterococcus faecalis [4]) was 0.25 µg/mL and the MIC90 (Enterococcus faecalis [4]) was 4 µg/mL. It also gave an MIC (Neisseria gonorrhoeae [5]) of 0.25 µg/mL, an MIC50 (Escherichia coli [6]) of 1 µg/mL and an MIC90 (Escherichia coli [6]) of 2 µg/mL. The MIC50 [7] was 0.12 µg/mL, the MIC90 [7] was 0.5 µg/mL and the MIC50 (Staphylococcus aureus [8]) was 1 µg/mL. The MIC90 (Staphylococcus aureus [8]) was 1 µg/mL, the MIC50 (Staphylococcus aureus [14]) was 0.03 µg/mL and the MIC90 (Staphylococcus aureus [14]) was 0.06 µg/mL. The MIC50 (Klebsiella pneumoniae) was 4 µg/mL, the MIC90 (Klebsiella pneumoniae) was over 16 µg/mL and the MIC (Streptococcus agalactiae) was 0.12 µg/mL. The MIC50 (Streptococcus agalactiae) was 0.12 µg/mL, the MIC90 (Streptococcus agalactiae) was 0.25 µg/mL and the MIC50 (Streptococcus viridans) was 0.12 µg/mL. For the same molecule, the MIC90 (Streptococcus viridans) was 0.25 µg/mL, the MIC50 (Haemophilus influenzae) was 0.12 µg/mL and the MIC90 (Haemophilus influenzae) was 4 µg/mL. For the same molecule, the MIC50 (Escherichia coli [9]) was over 16 µg/mL, the MIC90 (Escherichia coli [9]) was over 16 µg/mL and the MIC50 (Enterobacter cloacae) was 4 µg/mL. It also gave an MIC90 (Enterobacter cloacae) of over 16 µg/mL, an MIC50 (Streptococcus pneumoniae [10]) of 1 µg/mL and an MIC90 (Streptococcus pneumoniae [10]) of 2 µg/mL. It also gave an MIC50 (Streptococcus pneumoniae [15]) of 0.12 µg/mL, an MIC90 (Streptococcus pneumoniae [15]) of 0.12 µg/mL and an MIC50 (Enterococcus faecium [11]) of 4 µg/mL. The MIC90 (Enterococcus faecium [11]) was 8 µg/mL and the MIC (Neisseria gonorrhoeae [12]) was 0.25 µg/mL.
